Data: ChEMBL document CHEMBL4732105, “First orally bioavailable prodrug of proteolysis targeting chimera (PROTAC) degrades cyclin-dependent kinases 2/4/6 in vivo” (Eur J Med Chem, 2021)
The source made the active and inactive calls. The rule behind the calls is not given here.

Assays:
A-375 [1] = assay: Induction of cell cycle arrest in human A-375 cells assessed as accumulation at G1 phase at 500 uM incubated for 48 hrs by propidium iodide staining based flow cytometry (reference value: 58.26%); format: functional
Method in brief: (§1)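 Tumor cells incubated 48 h in complete medium with compound or DMSO at various concentrations, stained with propidium iodide, and DNA content read by flow cytometry. G0/G1, S and G2/M fractions reported; mean ± SD, n = 3, Student's t-test.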

B16-F10 [2] = assay: Induction of cell cycle arrest in mouse B16F10 cells assessed as accumulation at G2/M phase upto 100 uM incubated for 48 hrs by propidium iodide staining based flow cytometry; format: functional; settings: dose microM <=100, time 48.0 hrs
B16-F10 [3] = assay: Induction of cell cycle arrest in mouse B16-F10 cells assessed as accumulation at G1 phase at 25 uM incubated for 48 hrs by propidium iodide staining based flow cytometry (reference value: 52.59%); format: functional
[4] = target: T1, Protein cereblon/Cyclin-dependent kinase 2 (Mus musculus) (UniProt P97377+Q8C7D2); assay: Protac activity at CRBN/CDK2 in mouse B16F10 cells assessed as induction of CDK2 protein degradation at 100 nM for 6 hrsin presence of Pomalidomide by Western blot analysis; format: cell-based; settings: B16-F10, time 6.0 hrs
Method in brief: (§2)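 B16F10 cells pre-treated 2 h with DMSO, pomalidomide (10 μM), MG132 (20 μM) or a parent CDK ligand, then exposed to 100 nM degrader for 6 h. CDK2/4/6 protein levels read by western blot.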

B16-F10 [5] = assay: Induction of apoptosis in mouse B16F10 cells assessed as necrotic cells at 125 nM incubated for 48 hrs by Annexin V-FITC/PI staining based flow cytometry (reference value: 0.21%); format: functional
[6] = target: Protein cereblon/Cyclin-dependent kinase 6 (Homo sapiens) (UniProt Q00534+Q96SW2); assay: Protac activity at CRBN/CDK6 in human A-375 cells assessed as induction of CDK6 protein degradation after 12 hrs by Western blot analysis; format: cell-based; settings: dose 62.5-1000 nM
Method in brief: (§3)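 B16F10 and A375 cells treated with DMSO or serial dilutions of compound for 12 h (concentration series), or for the indicated times (time course). CDK2, CDK4 and CDK6 protein levels determined by western blot.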

[7] = target: T2, Protein cereblon/Cyclin-dependent kinase 6 (Mus musculus) (UniProt Q8C7D2+Q64261); assay: Protac activity at CRBN/CDK6 in mouse B16F10 cells assessed as induction of CDK6 protein degradation at 100 nM for 6 hrsin presence of methyl 6-(7-cyclopentyl-6-(dimethylcarbamoyl)-7H-pyrrolo[2,3-d]pyrimidin-2-ylamino)nicotinate by Western blot analysis; format: cell-based; settings: B16-F10, time 6.0 hrs; method in brief: as §2
[8] = target: Protein cereblon/Cyclin-dependent kinase 4 (Homo sapiens) (UniProt P11802+Q96SW2); assay: Protac activity at CRBN/CDK4 in human A-375 cells assessed as induction of CDK4 protein degradation after 12 hrs by Western blot analysis; format: cell-based; settings: dose 62.5-1000 nM; method in brief: as §3
[9] = target: T1, Protein cereblon/Cyclin-dependent kinase 2 (Mus musculus); assay: Protac activity at CRBN/CDK2 in mouse B16F10 cells assessed as induction of CDK2 protein degradation at 100 nM for 6 hrsin presence of Ribociclib by Western blot analysis; format: cell-based; settings: B16-F10, time 6.0 hrs
B16-F10 [10] = assay: Induction of cell cycle arrest in mouse B16-F10 cells assessed as accumulation at G1 phase at 50 uM incubated for 48 hrs by propidium iodide staining based flow cytometry (reference value: 52.59%); format: functional
B16-F10 [11] = assay: Induction of apoptosis in mouse B16F10 cells assessed as early apoptotic cells at 250 nM incubated for 48 hrs by Annexin V-FITC/PI staining based flow cytometry (reference value: 3.52%); format: functional
B16-F10 [12] = assay: Induction of cell cycle arrest in mouse B16-F10 cells assessed as accumulation at G2 phase at 25 uM incubated for 48 hrs by propidium iodide staining based flow cytometry (reference value: 18.22%); format: functional
[13] = target: T3, Protein cereblon/Cyclin-dependent kinase 4 (Mus musculus) (UniProt P30285+Q8C7D2); assay: Protac activity at CRBN/CDK4 in mouse B16F10 cells assessed as induction of CDK4 protein degradation at 100 nM for 6 hrsin presence of Pomalidomide by Western blot analysis; format: cell-based; settings: B16-F10, time 6.0 hrs; method in brief: as §2
A-375 [14] = assay: Induction of cell cycle arrest in human A-375 cells assessed as accumulation at G1 phase at 1000 uM incubated for 48 hrs by propidium iodide staining based flow cytometry (reference value: 58.26%); format: functional; method in brief: as §1
B16-F10 [15] = assay: Induction of apoptosis in mouse B16F10 cells assessed as early apoptotic cells at 125 nM incubated for 48 hrs by Annexin V-FITC/PI staining based flow cytometry (reference value: 3.52%); format: functional
A-375 [16] = assay: Induction of apoptosis in human A-375 cells assessed as decrease in Bcl-2 level upto 2000 nM incubated for 48 hrs by Western blot analysis; format: functional, cell-based; settings: dose nM <=2000, time 48.0 hrs
Method in brief: (§4)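 A375 and B16F10 cells incubated with compound for 48 h. Cleaved caspase-3, cleaved PARP, total P53, Bcl-2 and Bax measured by western blot.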

A-375 [17] = assay: Induction of cell cycle arrest in human A-375 cells assessed as accumulation at G2 phase at 1000 uM incubated for 48 hrs by propidium iodide staining based flow cytometry (reference value: 12.42%); format: functional; method in brief: as §1
B16-F10 [18] = assay: Induction of apoptosis in mouse B16F10 cells assessed as early apoptotic cells at 500 nM incubated for 48 hrs by Annexin V-FITC/PI staining based flow cytometry (reference value: 3.52%); format: functional
A-375 [19] = assay: Induction of apoptosis in human A-375 cells assessed as viable cells at 500 nM incubated for 48 hrs by Annexin V-FITC/PI staining based flow cytometry (reference value: 93.3%); format: functional; settings: read-out: Activity
B16-F10 [20] = assay: Induction of apoptosis in mouse B16F10 cells assessed as viable cells at 125 nM incubated for 48 hrs by Annexin V-FITC/PI staining based flow cytometry (reference value: 95.9%); format: functional; settings: read-out: Activity
A-375 [21] = assay: Induction of cell cycle arrest in human A-375 cells assessed as accumulation at G1 phase at 250 uM incubated for 48 hrs by propidium iodide staining based flow cytometry (reference value: 58.26%); format: functional; method in brief: as §1
[22] = target: T2, Protein cereblon/Cyclin-dependent kinase 6 (Mus musculus); assay: Protac activity at CRBN/CDK6 in mouse B16F10 cells assessed as induction of CDK6 protein degradation at 500 nM by Western blot analysis; format: cell-based; settings: B16-F10, time hrs <=12, TDE = time-dependent effect; method in brief: as §3
B16-F10 [23] = assay: Inhibition of colony formation in mouse B16F10 cells at 50 to 100 nM measured after 7 days by crystal violet staining based colony formation assay; format: functional, cell-based; settings: dose 50-100 nM, time 7.0 day
Method in brief: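 Colony formation (long-term growth) assay in A375 and B16F10 cells under continuous compound exposure for 7 days, then clonogenic growth quantified. Mean ± SD, n = 3; Student's t-test.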

A-375 [24] = assay: Induction of apoptosis in human A-375 cells assessed as late apoptotic cells at 1000 nM incubated for 48 hrs by Annexin V-FITC/PI staining based flow cytometry (reference value: 3.28%); format: functional
B16-F10 [25] = assay: Induction of apoptosis in mouse B16F10 cells assessed as decrease in Bcl-2 level upto 1000 nM incubated for 48 hrs by Western blot analysis; format: functional, cell-based; settings: dose nM <=1000, time 48.0 hrs; method in brief: as §4
[26] = target: T3, Protein cereblon/Cyclin-dependent kinase 4 (Mus musculus); assay: Protac activity at CRBN/CDK4 in mouse B16F10 cells assessed as induction of CDK4 protein degradation at 100 nM for 6 hrsin presence of Ribociclib by Western blot analysis; format: cell-based; settings: B16-F10, time 6.0 hrs

T1 sequence (Q8C7D2 whole entry, looked up, other chains not shown): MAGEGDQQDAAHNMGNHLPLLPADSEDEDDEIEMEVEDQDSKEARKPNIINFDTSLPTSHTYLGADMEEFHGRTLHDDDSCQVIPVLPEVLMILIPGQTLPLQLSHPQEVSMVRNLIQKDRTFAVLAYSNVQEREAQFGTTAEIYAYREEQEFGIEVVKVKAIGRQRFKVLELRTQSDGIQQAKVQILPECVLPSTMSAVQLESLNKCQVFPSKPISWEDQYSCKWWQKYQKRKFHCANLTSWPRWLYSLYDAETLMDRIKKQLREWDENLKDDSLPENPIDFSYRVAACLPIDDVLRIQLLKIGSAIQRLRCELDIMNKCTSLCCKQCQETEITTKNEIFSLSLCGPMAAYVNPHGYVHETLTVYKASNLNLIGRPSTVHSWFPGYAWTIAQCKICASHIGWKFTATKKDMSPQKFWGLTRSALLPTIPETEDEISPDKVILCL
T2 sequence (Q64261 whole entry, looked up): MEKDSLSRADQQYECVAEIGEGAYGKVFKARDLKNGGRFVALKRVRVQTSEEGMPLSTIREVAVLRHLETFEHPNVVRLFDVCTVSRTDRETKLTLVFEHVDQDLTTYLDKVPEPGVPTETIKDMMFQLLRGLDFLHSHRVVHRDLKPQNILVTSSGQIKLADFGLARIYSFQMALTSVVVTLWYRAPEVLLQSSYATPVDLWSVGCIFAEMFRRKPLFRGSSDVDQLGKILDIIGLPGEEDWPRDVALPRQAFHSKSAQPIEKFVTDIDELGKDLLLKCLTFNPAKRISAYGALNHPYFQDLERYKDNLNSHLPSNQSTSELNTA
T2 sequence (Q8C7D2 whole entry, looked up): as the sequence (Q8C7D2 whole entry, looked up, other chains not shown) above
T3 sequence (P30285 whole entry, looked up): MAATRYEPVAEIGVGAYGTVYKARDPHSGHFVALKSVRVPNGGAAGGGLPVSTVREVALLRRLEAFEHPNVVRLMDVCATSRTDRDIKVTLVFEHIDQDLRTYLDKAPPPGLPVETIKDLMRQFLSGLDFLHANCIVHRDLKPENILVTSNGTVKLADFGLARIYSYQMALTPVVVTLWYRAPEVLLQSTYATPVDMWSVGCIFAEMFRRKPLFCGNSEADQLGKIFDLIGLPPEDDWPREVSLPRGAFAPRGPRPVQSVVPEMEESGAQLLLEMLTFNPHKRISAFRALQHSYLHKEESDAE
T3 sequence (Q8C7D2 whole entry, looked up): as the sequence (Q8C7D2 whole entry, looked up, other chains not shown) above
Chain of Protein cereblon/Cyclin-dependent kinase 4 (Homo sapiens) (P11802 2-303 limits assumed): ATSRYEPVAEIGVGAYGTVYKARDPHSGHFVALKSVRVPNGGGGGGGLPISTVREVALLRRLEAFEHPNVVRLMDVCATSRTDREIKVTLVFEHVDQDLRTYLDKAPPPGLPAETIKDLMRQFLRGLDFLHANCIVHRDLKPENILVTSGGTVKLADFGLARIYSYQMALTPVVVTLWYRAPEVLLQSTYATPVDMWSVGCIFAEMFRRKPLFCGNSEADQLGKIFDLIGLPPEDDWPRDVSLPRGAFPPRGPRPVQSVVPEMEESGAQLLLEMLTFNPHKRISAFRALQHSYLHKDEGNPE
Chain of Protein cereblon/Cyclin-dependent kinase 4 (Homo sapiens) (Q96SW2 whole entry partner): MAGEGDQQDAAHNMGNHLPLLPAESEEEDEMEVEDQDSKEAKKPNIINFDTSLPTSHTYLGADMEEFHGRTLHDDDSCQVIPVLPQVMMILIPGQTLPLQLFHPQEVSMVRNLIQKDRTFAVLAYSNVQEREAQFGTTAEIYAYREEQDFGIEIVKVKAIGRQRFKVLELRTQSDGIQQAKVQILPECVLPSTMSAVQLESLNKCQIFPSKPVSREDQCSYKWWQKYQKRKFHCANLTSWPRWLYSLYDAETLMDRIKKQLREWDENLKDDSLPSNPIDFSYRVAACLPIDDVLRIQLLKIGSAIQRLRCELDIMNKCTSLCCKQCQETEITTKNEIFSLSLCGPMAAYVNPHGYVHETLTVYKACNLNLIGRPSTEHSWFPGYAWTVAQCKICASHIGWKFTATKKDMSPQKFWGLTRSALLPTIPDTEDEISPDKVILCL
Chain of Protein cereblon/Cyclin-dependent kinase 6 (Homo sapiens) (Q00534 whole entry, looked up): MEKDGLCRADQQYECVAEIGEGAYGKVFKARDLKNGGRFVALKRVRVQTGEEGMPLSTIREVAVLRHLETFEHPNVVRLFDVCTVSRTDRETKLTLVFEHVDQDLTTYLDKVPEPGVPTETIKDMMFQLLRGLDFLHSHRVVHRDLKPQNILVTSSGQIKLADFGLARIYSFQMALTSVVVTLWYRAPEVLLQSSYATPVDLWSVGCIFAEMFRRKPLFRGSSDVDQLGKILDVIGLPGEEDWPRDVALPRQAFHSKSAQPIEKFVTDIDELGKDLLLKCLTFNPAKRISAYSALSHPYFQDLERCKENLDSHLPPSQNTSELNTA
Chain of Protein cereblon/Cyclin-dependent kinase 6 (Homo sapiens) (Q96SW2 whole entry, looked up): as the sequence (Q96SW2 whole entry partner) above

Activity [4]: inactive | Activity [6]: Dose-dependent effect | Activity [7]: inactive | Activity [8]: Dose-dependent effect | Activity [9]: Active | Activity [13]: inactive | Activity [22]: Tde | Activity [26]: inactive
Structure (SMILES): CN(C)C(=O)c1cc2cnc(Nc3ccc(C(=O)NCCCCCCNc4cccc5c4C(=O)N(C4CCC(=O)NC4=O)C5=O)cc3)nc2n1C1CCCC1 (stereo unspecified)
Activity (A-375 [1]): 73.45% | Activity (B16-F10 [2]): Active | Activity (B16-F10 [3]): 49.67% | Activity (B16-F10 [5]): 0.289% | Activity (B16-F10 [10]): 49.54% | Activity (B16-F10 [11]): 70.3% | Activity (B16-F10 [12]): 19.56% | Activity (A-375 [14]): 74.09% | Activity (B16-F10 [15]): 7.15% | Activity (A-375 [16]): Active | Activity (A-375 [17]): 16.68% | Activity (B16-F10 [18]): 93.6% | viability at 0.5 µM (A-375 [19]): 85.2% | viability at 0.125 µM (B16-F10 [20]): 86.1% | Activity (A-375 [21]): 67.64% | inhibition (B16-F10 [23]): Active | Activity (A-375 [24]): 14.8% | Activity (B16-F10 [25]): Active
